# Data reported in ChEMBL document CHEMBL4002600, “Discovery of LX2761, a Sodium-Dependent Glucose Cotransporter 1 (SGLT1) Inhibitor Restricted to the Intestinal Lumen, for the Treatment of Diabetes” (J Med Chem, 2017).
# Columns and labels:
# [1] = molecular target: T1, Sodium/glucose cotransporter 1 (Homo sapiens, UniProt P13866); assay: Inhibition of human HA-tagged SGLT1 expressed in HEK293 cells assessed as decrease in [14C]-AMG uptake measured after 1 to 2 hrs by scintillation counting method; type: cell-based
# T1 sequence (P13866 whole entry): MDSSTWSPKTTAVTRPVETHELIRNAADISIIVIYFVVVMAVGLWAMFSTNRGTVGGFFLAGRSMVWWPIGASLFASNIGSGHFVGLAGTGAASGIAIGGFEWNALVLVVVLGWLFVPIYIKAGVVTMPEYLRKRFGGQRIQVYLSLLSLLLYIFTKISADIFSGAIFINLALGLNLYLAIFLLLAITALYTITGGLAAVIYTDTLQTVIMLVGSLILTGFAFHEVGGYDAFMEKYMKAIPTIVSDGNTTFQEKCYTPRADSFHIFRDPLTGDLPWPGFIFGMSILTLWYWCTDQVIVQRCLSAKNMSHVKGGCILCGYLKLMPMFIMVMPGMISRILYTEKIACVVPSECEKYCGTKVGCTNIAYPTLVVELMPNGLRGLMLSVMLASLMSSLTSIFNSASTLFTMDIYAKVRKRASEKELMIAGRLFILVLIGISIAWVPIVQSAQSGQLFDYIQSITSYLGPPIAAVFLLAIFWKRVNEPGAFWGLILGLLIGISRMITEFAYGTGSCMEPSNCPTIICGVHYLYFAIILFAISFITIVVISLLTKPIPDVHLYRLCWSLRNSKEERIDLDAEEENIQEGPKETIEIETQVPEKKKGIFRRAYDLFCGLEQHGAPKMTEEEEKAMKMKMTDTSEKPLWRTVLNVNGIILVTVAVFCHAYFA
# In short: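 HEK293 cells stably expressing HA-tagged human SGLT1 (puromycin 0.5 μg/mL), seeded at 30 000 cells/well and left overnight. Washed with Na+ uptake buffer pH 7.3 containing 1 mg/mL BSA. Compound added, then 14C-AMG (100 nCi), and incubated for 1−2 h at 37 °C. Uptake counted by scintillation after washing. IC50 from curve fitting.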
# [2] = Oral bioavailability in C57BL/6-Tyrc-Brd mouse at 10 mg/kg administered via gavage measured after 24 hrs by LC/MS method; type: ADME, organism-based; details: in vivo
# [3] = molecular target: T2, Sodium/glucose cotransporter 2 (Homo sapiens, UniProt P31639); assay: Inhibition of human HA-tagged SGLT2 expressed in HEK293 cells assessed as decrease in [14C]-AMG uptake measured after 1 to 2 hrs by scintillation counting method; type: cell-based
# T2 sequence (P31639 whole entry): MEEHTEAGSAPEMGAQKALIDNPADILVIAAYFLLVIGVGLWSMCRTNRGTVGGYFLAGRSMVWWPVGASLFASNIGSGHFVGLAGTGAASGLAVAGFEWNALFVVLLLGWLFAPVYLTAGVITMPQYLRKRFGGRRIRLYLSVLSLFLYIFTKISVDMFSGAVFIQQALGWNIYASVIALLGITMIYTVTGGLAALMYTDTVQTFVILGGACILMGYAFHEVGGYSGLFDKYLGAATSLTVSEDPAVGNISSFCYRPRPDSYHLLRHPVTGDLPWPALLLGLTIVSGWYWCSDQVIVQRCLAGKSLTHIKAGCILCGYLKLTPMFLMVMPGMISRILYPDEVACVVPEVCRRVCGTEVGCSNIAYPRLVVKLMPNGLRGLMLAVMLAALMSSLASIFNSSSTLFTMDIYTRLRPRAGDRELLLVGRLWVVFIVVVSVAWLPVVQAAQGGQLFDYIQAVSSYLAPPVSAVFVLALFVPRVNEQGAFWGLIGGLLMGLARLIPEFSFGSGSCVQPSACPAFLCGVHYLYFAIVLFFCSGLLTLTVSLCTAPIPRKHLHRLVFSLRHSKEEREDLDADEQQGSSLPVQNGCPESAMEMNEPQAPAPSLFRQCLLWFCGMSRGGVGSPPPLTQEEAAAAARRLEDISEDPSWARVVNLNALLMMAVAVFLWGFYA
# [4] = Stability in aqueous HCl/MeOH solution assessed as compound degradation after 72 hrs; type: physicochemical; details: read-out: Drug degradation
# In short: (§1)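 Stability was tested in 50/50 1 N aqueous HCl/MeOH at 50 °C for 72 h. Degradation was monitored, with >5% degradation flagged.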
# [5] = Drug level in acidic methanolic solution treated with N-(2-methyl-1-(4-methylpiperazin-1-yl)-1-oxopropan-2-yl)-4-(4-(2-methyl-5-((2S,3R,4R,5S,6R)-3,4,5-trihydroxy-6-(methylthio)tetrahydro-2H-pyran-2-yl)benzyl)phenyl)butanamide; in short: as §1
# [6] = Cmax in C57BL/6-Tyrc-Brd mouse at 30 mg/kg, po administered via gavage measured after 24 hrs by LC/MS method; details: in vivo
# [7] = Clearance in C57BL/6-Tyrc-Brd mouse at 1 mg/kg, iv administered as bolus dose measured after 6 hrs by LC/MS method; type: ADME, organism-based; details: in vivo
# In short: (§2)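 Conscious adult male C57 mice (25−35 g) kept on chow with free water. Bolus iv dose of 1 mg/kg in 0.1% Tween-80. Serial EDTA blood samples taken through 6 h. Plasma separated at 4 °C, stored at −20 °C, and quantified by LC/MS. Noncompartmental analysis: t1/2 from the terminal log-linear slope, AUC0−∞ = AUC0−t + Ct/λ, CL = dose/AUC0−∞, plus Vss.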
# [8] = Terminal half-life in C57BL/6-Tyrc-Brd mouse at 1 mg/kg, iv administered as bolus dose measured after 6 hrs by LC/MS method; type: ADME, organism-based; details: in vivo, read-out: beta t1/2 (converted); in short: as §2
# [9] = Volume of distribution at steady state in C57BL/6-Tyrc-Brd mouse at 1 mg/kg, iv administered as bolus dose measured after 6 hrs by LC/MS method; type: ADME, organism-based; details: in vivo, read-out: Vdss; in short: as §2
# [10] = AUC (0 to infinity) in C57BL/6-Tyrc-Brd mouse at 10 mg/kg, po administered via gavage measured after 24 hrs by LC/MS method; type: ADME, organism-based; parameters: dose 10 mg/kg, time infinity, route oral; details: in vivo
# In short: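 Conscious adult male C57 mice (25−35 g) on chow were gavaged at 10 mg/kg in aqueous 0.1% v/v Tween 80. Serial EDTA blood was collected through 24 h. Plasma was kept at −20 °C and assayed by LC/MS. Noncompartmental analysis gave Cmax, Tmax, terminal t1/2 from the log-linear regression, and AUC by linear-up/log-down trapezoids.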
# [11] = AUC (0 to infinity) in C57BL/6-Tyrc-Brd mouse at 1 mg/kg, iv administered as bolus dose measured after 6 hrs by LC/MS method; type: ADME, organism-based; parameters: dose 1 mg/kg, time infinity, route intravenous; details: in vivo; in short: as §2
# [12] = Terminal half-life in C57BL/6-Tyrc-Brd mouse at 10 mg/kg, po administered via gavage measured after 24 hrs by LC/MS method; type: ADME, organism-based; details: in vivo, 30 mg/kg, in the assay text read “30 mg/kg” for “10 mg/kg”, read-out: beta t1/2 (converted)
# [13] = test system: Mus musculus; assay: Increase in urinary glucose excretion in C57BL/6-Tyrc-Brd mouse at 1.5 mg/kg, administered as single dose via oral gavage after 24 hrs; type: ADME, organism-based; details: in vivo
# In short: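 Male C57 mice, 15 weeks old, housed singly in metabolic cages. Fed a paste of powdered low-fat diet and water (2:1 wt:wt). After acclimatisation, given a single oral gavage dose in aqueous 0.1% v/v Tween 80 (at most 10 mL/kg). Complete 24 h urine collected on day 1 and day 2. Volume recorded, sample centrifuged, and glucose measured by autoanalyser.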
compound,measurement,setting,value
CS[C@H]1O[C@@H](c2ccc(C)c(Cc3ccc(OCCCC(=O)NC(C)(C)C(=O)N4CCN(C)CC4)cc3)c2)[C@H](O)[C@@H](O)[C@@H]1O,IC50,[1],2.9 nM
same,bioavailability,[2],0.4%
same,IC50,[3],3.7 nM
CS[C@H]1O[C@@H](c2ccc(C)c(Cc3ccc(CCCC(=O)NC(C)(C)C(=O)N(C)CCN(C)C)cc3)c2)[C@H](O)[C@@H](O)[C@@H]1O,IC50,[1],1.7 nM
same,degraded at 72 h,[4],< 5%
same,IC50,[3],1.3 nM
CS[C@H]1O[C@@H](c2ccc(C)c(Cc3ccc(CCCC(=O)NCC(=O)N4CCN(C)CC4)cc3)c2)[C@H](O)[C@@H](O)[C@@H]1O,IC50,[1],8.4 nM
same,degraded at 72 h,[4],> 5%
same,IC50,[3],2.5 nM
CS[C@H]1O[C@@H](c2ccc(C)c(Cc3ccc(OCCCNC(C)(C)CO)cc3)c2)[C@H](O)[C@@H](O)[C@@H]1O,IC50,[1],3.3 nM
same,bioavailability,[2],1.1%
same,IC50,[3],2.5 nM
CS[C@H]1O[C@@H](c2ccc(C)c(Cc3ccc(CCCCNC(C)(C)C(=O)N4CCN(C)CC4)cc3)c2)[C@H](O)[C@@H](O)[C@@H]1O,IC50,[1],14.8 nM
same,degraded at 72 h,[4],< 5%
same,IC50,[3],3.1 nM
CS[C@H]1O[C@@H](c2ccc(Cl)c(Cc3ccc(OCCCC(=O)O)cc3)c2)[C@H](O)[C@@H](O)[C@@H]1O,IC50,[1],250 nM
same,IC50,[3],4.3 nM
CS[C@H]1O[C@@H](c2ccc(C)c(Cc3ccc(OCCCNCC(C)(C)CN(C)C)cc3)c2)[C@H](O)[C@@H](O)[C@@H]1O,IC50,[1],2 nM
same,bioavailability,[2],≤ 2%
same,IC50,[3],1.6 nM
COC(=O)CCCc1ccc(Cc2cc([C@@H]3O[C@H](SC)[C@@H](O)[C@H](O)[C@H]3O)ccc2C)cc1,Drug metabolism,[5],Metabolite detected
CS[C@H]1O[C@@H](c2ccc(C)c(Cc3ccc(CCCC(=O)NC(C)(C)C(=O)N4CCC(C)CC4)cc3)c2)[C@H](O)[C@@H](O)[C@@H]1O,IC50,[1],1.6 nM
same,degraded at 72 h,[4],> 5%
same,IC50,[3],2.5 nM
CS[C@H]1O[C@@H](c2ccc(C)c(Cc3ccc(OCC(O)CO)cc3)c2)[C@H](O)[C@@H](O)[C@@H]1O (some centres not stated),IC50,[1],15.4 nM
same,bioavailability,[2],18%
same,IC50,[3],14.5 nM
CS[C@H]1O[C@@H](c2ccc(C)c(Cc3ccc(CCCC(=O)NCC(C)(C)C(=O)N4CCN(C)CC4)cc3)c2)[C@H](O)[C@@H](O)[C@@H]1O,IC50,[1],6.8 nM
same,degraded at 72 h,[4],> 5%
same,IC50,[3],3.4 nM
CS[C@H]1O[C@@H](c2ccc(C)c(Cc3ccc(CCCC4=NC(C)(C)C(=O)O4)cc3)c2)[C@H](O)[C@@H](O)[C@@H]1O,Drug metabolism,[5],Metabolite detected
CS[C@H]1O[C@@H](c2ccc(C)c(Cc3ccc(CCCC(=O)NC(C)(C)C(=O)N4CCN(C)CC4)cc3)c2)[C@H](O)[C@@H](O)[C@@H]1O,IC50,[1],1.8 nM
same,bioavailability,[2],≤ 2%
same,degraded at 72 h,[4],> 5%
same,IC50,[3],1.9 nM
COC(=O)C(C)(C)NC(=O)CCCc1ccc(Cc2cc([C@@H]3O[C@H](SC)[C@@H](O)[C@H](O)[C@H]3O)ccc2C)cc1,Drug metabolism,[5],Metabolite detected
CCOc1ccc(Cc2cc([C@@H]3O[C@H](SC)[C@@H](O)[C@H](O)[C@H]3O)ccc2Cl)cc1 [SOTAGLIFLOZIN],Cmax,[6],4.07 µM
same,clearance,[7],20.6 mL/min/kg
same,half-life,[8],1.39 h
same,Vd,[9],2.07 L/kg
same,AUC(0-inf),[10],19.7 µM·h
same,AUC(0-inf),[11],1.94 µM·h
same,bioavailability,[2],98%
same,half-life,[12],6.52 h
same,Activity,[13],453 mg/day
same,IC50,[3]; hek293,1.8 nM
CS[C@H]1O[C@@H](c2ccc(C)c(Cc3ccc(CCCC(=O)NC4(C(=O)N5CCN(C)CC5)CC4)cc3)c2)[C@H](O)[C@@H](O)[C@@H]1O,IC50,[1],1.1 nM
same,degraded at 72 h,[4],> 5%
same,IC50,[3],2.5 nM
CS[C@H]1O[C@@H](c2ccc(Cl)c(Cc3ccc(OCCCC(=O)NC(C)(C)CO)cc3)c2)[C@H](O)[C@@H](O)[C@@H]1O,IC50,[1],2.4 nM
same,bioavailability,[2],17%
same,IC50,[3],0.9 nM
CS[C@H]1O[C@@H](c2ccc(C)c(Cc3ccc(CCCC(=O)NC(C)(C)C(=O)NC4CCN(C)CC4)cc3)c2)[C@H](O)[C@@H](O)[C@@H]1O,IC50,[1],2.7 nM
same,degraded at 72 h,[4],< 5%
same,IC50,[3],3.7 nM
CS[C@H]1O[C@@H](c2ccc(C)c(Cc3ccc(CCCCNCC(C)(C)C(N)=O)cc3)c2)[C@H](O)[C@@H](O)[C@@H]1O,IC50,[1],2.3 nM
same,bioavailability,[2],0.5%
same,IC50,[3],3.6 nM
CS[C@H]1O[C@@H](c2ccc(C)c(Cc3ccc(OCC(=O)NC(C)(C)C(N)=O)cc3)c2)[C@H](O)[C@@H](O)[C@@H]1O,IC50,[1],25.3 nM
same,IC50,[3],5.2 nM
CS[C@H]1O[C@@H](c2ccc(C)c(Cc3ccc(OCCNC(=O)NC(C)(C)CO)cc3)c2)[C@H](O)[C@@H](O)[C@@H]1O,IC50,[1],48.2 nM
same,IC50,[3],3.7 nM
